Assay [1] in a line: reducers of endogenous Her2 protein level, primary screen, SKBR3 breast tumor cells, AlphaScreen, ATP viability (AID 461;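 active means Her2 level under about 52% in both replicate screens, with viability over 70% of control, limit read from the data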;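 on Her2 level: lower value means less Her2 protein in the cells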;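 on viability: percent of carrier control wells set as 100% viability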). Conditions: 18-24 h, measured here: SKBR3 viability, ATP luminescence, at 10 µM.
The target of assay [2] is Receptor tyrosine-protein kinase erbB-2 (Homo sapiens) (UniProt P04626). Described as above. Conditions: 18-24 h, at 10 µM, stronger effect = lower value.
Sequence of Receptor tyrosine-protein kinase erbB-2 (Homo sapiens) (P04626 whole entry, looked up): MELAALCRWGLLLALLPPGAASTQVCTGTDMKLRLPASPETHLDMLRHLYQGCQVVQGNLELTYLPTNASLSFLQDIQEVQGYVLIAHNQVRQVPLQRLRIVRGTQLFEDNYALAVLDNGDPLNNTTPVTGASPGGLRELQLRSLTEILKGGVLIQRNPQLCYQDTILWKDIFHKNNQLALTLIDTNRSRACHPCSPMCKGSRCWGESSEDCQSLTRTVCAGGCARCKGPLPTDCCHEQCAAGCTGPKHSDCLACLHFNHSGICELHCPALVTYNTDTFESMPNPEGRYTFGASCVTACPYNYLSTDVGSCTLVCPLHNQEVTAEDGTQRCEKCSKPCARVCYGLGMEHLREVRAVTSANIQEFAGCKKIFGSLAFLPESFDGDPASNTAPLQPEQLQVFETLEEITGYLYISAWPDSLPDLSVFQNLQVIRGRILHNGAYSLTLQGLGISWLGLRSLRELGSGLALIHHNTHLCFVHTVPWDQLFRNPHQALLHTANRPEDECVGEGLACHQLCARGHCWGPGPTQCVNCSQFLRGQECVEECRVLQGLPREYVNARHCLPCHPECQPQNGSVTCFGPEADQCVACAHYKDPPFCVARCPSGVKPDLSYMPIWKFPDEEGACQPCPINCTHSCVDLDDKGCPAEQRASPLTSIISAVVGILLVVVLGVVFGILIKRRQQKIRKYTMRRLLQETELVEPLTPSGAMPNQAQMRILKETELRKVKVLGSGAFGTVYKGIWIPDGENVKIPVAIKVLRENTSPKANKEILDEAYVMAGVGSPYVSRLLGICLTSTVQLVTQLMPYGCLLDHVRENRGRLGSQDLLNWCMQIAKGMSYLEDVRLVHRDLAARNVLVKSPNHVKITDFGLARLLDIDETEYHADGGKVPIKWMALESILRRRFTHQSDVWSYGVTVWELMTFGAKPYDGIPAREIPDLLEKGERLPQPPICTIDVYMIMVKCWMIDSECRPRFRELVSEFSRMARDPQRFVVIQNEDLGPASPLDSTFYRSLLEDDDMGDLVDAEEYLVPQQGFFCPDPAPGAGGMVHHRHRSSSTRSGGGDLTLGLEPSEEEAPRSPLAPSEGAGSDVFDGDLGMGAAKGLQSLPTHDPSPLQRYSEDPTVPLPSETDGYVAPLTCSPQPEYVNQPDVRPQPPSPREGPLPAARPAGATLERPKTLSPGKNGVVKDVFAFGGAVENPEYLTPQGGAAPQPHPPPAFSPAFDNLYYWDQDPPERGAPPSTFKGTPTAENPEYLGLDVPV
Assay [3] in a line: SK-BR-3 cell growth inhibitors, pilot screen, 24 h, human (AID 572).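 Further: compound exposure lasted between 18 and 24 h rather than exactly 24 h; 100% = carrier-treated control wells.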 Conditions: SK-BR-3 viability, CellTiter-Glo luminescence, at 10 µM, stronger effect = lower value.
Assay [4] in a line: HUVEC growth inhibition – cell-based, human, primary screen (AID 575;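 active means viability at or below 30% in both replicate assays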;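 further: 100% = median of untreated cell wells with 0.1% DMSO on each plate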). Conditions: HUVEC proliferation, CellTiter-Glo luminescence, 72 h; at 10 µM; stronger effect = lower value. The method in brief: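 material = primary HUVEC, no more than 12 passages | input = 1250 cells per well | controls = vehicle and MePR control wells | measured by = CTG luminescence | times = 72 h compound incubation | format = collagen-coated 384-well format | read-out = % viability vs DMSO wells | doses = single 10 µM dose, 0.1% DMSO, from 5x medium stock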
(In ATP-based viability assays light output follows the ATP content of the culture.)

Assay [5] in a line: growth inhibitors of H69AR lung tumor, primary screen, human, duplicate replicates (AID 580;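 active means viability at or under a set limit in both replicates, limit being median viability minus 3 SD, cut at about 48% in these data, passing the limit was not always enough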;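 further: 100% = mean luminescence of untreated wells and 0% = no signal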). Conditions: H69AR lung tumor cells viability, ATP luminescence, 72 h; at 10 µM; stronger effect = lower value.
The nature of assay [6]: reversal of MRP1-mediated doxorubicin resistance, pilot screen, H69AR cells, doxorubicin co-treatment (AID 601;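 active means viability loss from added drug above about 55%, and viability with drug at most 40%, in both replicates, limit read from the data, passing the limit was not always enough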). The note with it: CellTiter-Glo, 72 h, at 10 µM; for differential viability (reversal): stronger effect = higher value.
A short description of assay [7]: 384-well plate pilot, post-Golgi transport modulator project, inhibition of yeast transport mutant growth (AID 636; in the data active means inhibition above about 31%). The note with it: absorbance 615 nm, about 18 h, stronger effect = higher value.
A short description of assay [8]: growth suppression of yeast trafficking mutant, preliminary HTS, modulators of trafficking downstream of Golgi apparatus project, 1536-format plate, OD 615 nm (AID 637; in the data active means inhibition above about 30%). The note with it: yeast transport mutant growth, absorbance 615 nm, 18 h; stronger effect = higher value.
[9] abbreviates: H69AR cells + 2 uM doxorubicin, measured here: viability with 2 uM doxorubicin, stronger effect = lower value.
The mark [10] stands for this setting: H69AR cells, compound alone cytotoxicity.

In general, viability refers to a read-out of living cells in per cent, often relative to untreated cells. One may read the inhibition as the drop in the measured response relative to a control, in per cent.

Each structure is given as a SMILES string. Activity calls are given as the source filed them.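 How the source made its calls, unless noted: active means viability at or below 10% of carrier control in both of two separate runs; inconclusive means viability at or below 10% in only one of the two runs; inactive means the rest.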

Turning to `COc1ccc(CCNc2nc(N3CCOCC3)nc(N3CCOCC3)n2)cc1OC`, the viability in assay [1] is 81%; in assay [3], 81% (inactive); in assay [4], 108% (inactive); in assay [5], 96.7% (inactive); in assay [6] (setting [9]), 94.6%; in assay [6] (setting [10]), 96.7%. Also, the Her2 level in assay [2] was 91% (inactive). Also, in assay [6] (H69AR cells + 2 uM doxorubicin), the differential viability (reversal) was 2.03% (inactive). Moreover, the inhibition was 0.4% (inactive) in assay [7] and -4.84% (inactive) in assay [8].

For `CCC(=O)OCCn1c(=O)c2cc3c(=O)n(CCOC(=O)CC)c(=O)c3cc2c1=O`, the viability is 99% in assay [1]; 99% (inactive) in assay [3]; 98.3% (inactive) in assay [4]; 87.2% (inactive) in assay [5]; 91.1% in assay [6] (setting [9]); 87.2% in assay [6] (setting [10]). For the same molecule, in assay [2], the Her2 level was 135% (inactive). The differential viability (reversal) in assay [6] (H69AR cells + 2 uM doxorubicin) is -3.94% (inactive). The inhibition in assay [7] was 4.55% (inactive); in assay [8], -4.83% (inactive).

For `Cc1ccc(N2CC(C)Cn3c2nc2c3c(=O)n(CC(=O)OCc3ccccc3)c(=O)n2C)cc1C` (stereo not given), the viability is 86.5% in assay [1]; 86.5% (inactive) in assay [3]; 74.8% (inactive) in assay [4]; 93.8% (inactive) in assay [5]; 67.2% in assay [6] (setting [9]); 93.8% in assay [6] (setting [10]). Moreover, in assay [2], the Her2 level is 99.5% (inactive). In assay [6] (H69AR cells + 2 uM doxorubicin), the differential viability (reversal) was 26.6% (inactive). For the same molecule, the inhibition in assay [7] was -4.32% (inactive); in assay [8] it was 1.97% (inactive).

Regarding `CCC(C)NC(=O)c1ccccc1NC(=O)C(C)N(c1ccccc1)S(C)(=O)=O` (stereo not given), the viability was 93% in assay [1]; 93% (inactive) in assay [3]; 89.5% (inactive) in assay [4]; 94.5% (inactive) in assay [5]; 102% in assay [6] (setting [9]); 94.5% in assay [6] (setting [10]). Besides, the Her2 level in assay [2] was 102% (inactive). Besides, the differential viability (reversal) in assay [6] (H69AR cells + 2 uM doxorubicin) is -7.6% (inactive). In addition, the inhibition was -4.19% (inactive) in assay [7] and 5.57% (inactive) in assay [8].

Consider `CC(C)(C)c1ccccc1NC(=O)c1cccnc1`, for which the viability in assay [1] is 91.5%; in assay [3], 91.5% (inactive); in assay [4], 88.7% (inactive); in assay [5] it was 96.6% (inactive); in assay [6] (setting [9]) it was 88.8%; in assay [6] (setting [10]), 96.6%. Further, the Her2 level in assay [2] is 93.5% (inactive). The differential viability (reversal) in assay [6] (H69AR cells + 2 uM doxorubicin) was 7.78% (inactive). The inhibition is -4.67% (inactive) in assay [7] and 0.32% (inactive) in assay [8].

On to `Cc1cc(-c2nc3ncccc3o2)ccc1N`, for which the viability is 99% in assay [1]; 99% (inactive) in assay [3]; 92.6% (inactive) in assay [4]; 90.4% (inactive) in assay [5]; 84% in assay [6] (setting [9]); 90.4% in assay [6] (setting [10]). For the same molecule, the Her2 level in assay [2] is 76.5% (inactive). Moreover, in assay [6] (H69AR cells + 2 uM doxorubicin), the differential viability (reversal) was 6.33% (inactive). Moreover, the inhibition in assay [7] is -2.37% (inactive); in assay [8], 11% (inactive).

Regarding `CC(=O)NC(=O)NC1CSCC1OC(C)=O` (stereo not given), the viability in assay [1] is 112%; in assay [3], 112% (inactive); in assay [4], 106% (inactive); in assay [5] it was 92.8% (inactive); in assay [6] (setting [9]), 86.9%; in assay [6] (setting [10]) it was 92.8%. Moreover, in assay [2], the Her2 level was 89% (inactive). Besides, the differential viability (reversal) in assay [6] (H69AR cells + 2 uM doxorubicin) is 5.96% (inactive). Moreover, the inhibition in assay [7] is -6.53% (inactive); in assay [8], 0.48% (inactive).

Turning to `Cc1csc(NC(=O)CSc2nsc(SCC(=O)Nc3nc(C)cs3)c2C#N)n1`, the viability is 94.5% in assay [1]; 94.5% (inactive) in assay [3]; 58.7% (inactive) in assay [4]; 6.57% (active) in assay [5]; 7.88% in assay [6] (setting [9]); 6.57% in assay [6] (setting [10]). Moreover, the Her2 level in assay [2] is 69% (inactive). The differential viability (reversal) in assay [6] (H69AR cells + 2 uM doxorubicin) was -1.3% (inactive). Also, the inhibition in assay [7] is -6.67% (inactive); in assay [8] it was -1.43% (inactive).

For `COc1cc(-c2c(C#N)c(N)nc3c2CCCC3)cc(OC)c1OC`, the viability in assay [1] was 89%; in assay [3], 89% (inactive); in assay [4], 74.2% (inactive); in assay [5], 76.4% (inactive); in assay [6] (setting [9]), 86.1%; in assay [6] (setting [10]) it was 76.4%. The Her2 level in assay [2] is 72% (inactive). In assay [6] (H69AR cells + 2 uM doxorubicin), the differential viability (reversal) was -9.71% (inactive). For the same molecule, the inhibition in assay [7] is -2.63% (inactive); in assay [8] it was 3.39% (inactive).

`CC(Oc1ccc(Cl)cc1Cl)C(=O)Nc1ncccn1` (stereo not given): the viability was 93.5% in assay [1]; 93.5% (inactive) in assay [3]; 99.6% (inactive) in assay [4]; 97.2% (inactive) in assay [5]; 87.7% in assay [6] (setting [9]); 97.2% in assay [6] (setting [10]). Further, the Her2 level in assay [2] was 108% (inactive). For the same molecule, in assay [6] (H69AR cells + 2 uM doxorubicin), the differential viability (reversal) was 9.42% (inactive). Besides, the inhibition in assay [7] was -1.17% (inactive); in assay [8] it was -11% (inactive).

Regarding `Cc1nc(NS(=O)(=O)c2ccccc2)sc1NC(=O)OC(C)C`, the viability was 97% in assay [1]; 97% (inactive) in assay [3]; 90.3% (inactive) in assay [4]; 99.9% (inactive) in assay [5]; 98.7% in assay [6] (setting [9]); 99.9% in assay [6] (setting [10]). Besides, in assay [2], the Her2 level was 106% (inactive). The differential viability (reversal) in assay [6] (H69AR cells + 2 uM doxorubicin) was 1.17% (inactive). Also, the inhibition is -3.29% (inactive) in assay [7] and -12.5% (inactive) in assay [8].

For the molecule `CC(C)CCNC(=O)C1CCN(C(=O)N(C)C)CC1`, the viability in assay [1] was 104%; in assay [3], 104% (inactive); in assay [4] it was 108% (inactive); in assay [5], 98.8% (inactive); in assay [6] (setting [9]), 93.8%; in assay [6] (setting [10]), 98.8%. In addition, the Her2 level in assay [2] was 125% (inactive). Moreover, the differential viability (reversal) in assay [6] (H69AR cells + 2 uM doxorubicin) is 5% (inactive). In addition, the values for the inhibition in assay [7] and in assay [8] were -1.41% (inactive) and -1.33% (inactive), respectively.

As for `CCCCc1n[nH]c2c1C(=O)CC(C)(C)C2`, the viability in assay [1] was 73.5%; in assay [3], 73.5% (inactive); in assay [4] it was 102% (inactive); in assay [5] it was 96.9% (inactive); in assay [6] (setting [9]), 83.5%; in assay [6] (setting [10]), 96.9%. Moreover, the Her2 level in assay [2] is 90.5% (inactive). In assay [6] (H69AR cells + 2 uM doxorubicin), the differential viability (reversal) was 13.4% (inactive). In addition, the inhibition in assay [7] is -3.78% (inactive); in assay [8], 0% (inactive).

For `O=C(c1ccc(Br)o1)N(c1ccc(Br)cc1)C1C=CS(=O)(=O)C1` (stereo not given), the viability in assay [1] was 89%; in assay [3], 89% (inactive); in assay [4], 80% (inactive); in assay [5] it was 87% (inactive); in assay [6] (setting [9]) it was 81.7%; in assay [6] (setting [10]), 87%. Moreover, in assay [2], the Her2 level was 156% (inactive). Besides, the differential viability (reversal) in assay [6] (H69AR cells + 2 uM doxorubicin) is 5.32% (inactive). In addition, the inhibition in assay [7] is 5% (inactive); in assay [8], 21% (inactive).

Turning to `CCOC(=O)c1cc2sc(C)cc2n1C(C)C(=O)OCC` (stereo not given), the viability in assay [1] is 97.5%; in assay [3], 97.5% (inactive); in assay [4], 95.8% (inactive); in assay [5] it was 86.3% (inactive); in assay [6] (setting [9]) it was 92.5%; in assay [6] (setting [10]), 86.3%. In assay [2], the Her2 level is 79% (inactive). For the same molecule, the differential viability (reversal) in assay [6] (H69AR cells + 2 uM doxorubicin) was -6.21% (inactive). For the same molecule, the inhibition in assay [7] was -3.6% (inactive); in assay [8], 1.8% (inactive).

For the molecule `N#CC1=C(N)SC(N)=C(C#N)C1c1ccc(C(F)(F)F)cc1`, the viability in assay [1] was 90%; in assay [3], 90% (inactive); in assay [4], 56.3% (inactive); in assay [5] it was 84.3% (inactive); in assay [6] (setting [9]), 89.3%; in assay [6] (setting [10]), 84.3%. For the same molecule, the Her2 level in assay [2] is 104% (inactive). Further, in assay [6] (H69AR cells + 2 uM doxorubicin), the differential viability (reversal) was -4.95% (inactive). The results for the inhibition in assay [7] and in assay [8] were 5.58% (inactive) and 0.82% (inactive), respectively.
